Data as given in PubChem BioAssay AID504383 (The Scripps Research Institute Molecular Screening Center, 2011).
In all, about 2,500 compounds went through this assay and about 1,200 (48%) were called active. So high a share suggests a set chosen from earlier hits. This is one part of the list. Unmarked numbers belong to inactive results.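 The calls were made as follows: active = mean activation above the low control average plus 3 SD, as set in the primary screen (cut at about 12% in these data); inactive = the rest.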

target: Troponin I, cardiac muscle (Homo sapiens) + Troponin T, cardiac muscle (Homo sapiens) + Troponin C, slow skeletal and cardiac muscles (Homo sapiens) (UniProt P19429+P45379+P63316); assay: calcium sensitizers of cardiac thin filaments – biochemical, IANBD-TnC fluorescence, triplicate, confirmation (AID 504383); settings: IANBD-labeled cardiac RTF, Ca2+ sensitivity fluorescence; at 7.2 µM; hits give high values; scaled from EC20 to saturating calcium; tested at EC20 calcium, 0.472 mM;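 also: 0% = DMSO at 0.472 mM calcium and 100% = DMSO at 2.9 mM calcium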
Outline: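 System: Labelled thin filament complex | Technique: Filament fluorescence intensity | Benchmarks: Low control EC20 calcium, high control EC100 calcium | Timing: 15 min at 25 °C | Compound dosing: One dose, 7.2 µM nominal | Probe or stimulus: Ca2+ 0.472 mM, EC20 level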

**Q.** Which activation does the source give for O=C(CC1SC(N2CCCCC2)=NC1=O)Nc1ccc(C(=O)NCc2ccccc2)cc1 (configuration not stated) here?
**A.** The activation was 9.91%.

**Q.** Which activation does the source give for COc1ccc(N2C(=O)[C@@H]3[C@H](C2=O)[C@H](C(C)=O)N2c4ccccc4C=C[C@@H]32)cc1 here?
**A.** The activation was 9.39%.

**Q.** Which activation does the source give for COc1cc2c(cc1OC)CN(Cc1cc(=O)oc3cc(C)c(C)cc13)CC2 here?
**A.** The activation was -0.4%.

**Q.** For O=[N+]([O-])c1cc(-c2ccn[nH]2)ccc1Cl, which activation is on record?
**A.** Its activation is 10.1%.

**Q.** How did the activation turn out when N#C/C(=C\c1ccc(N2CCOCC2)o1)C(=O)NCC1CCCO1 (configuration not stated) was run?
**A.** The activation was -0.28%.

**Q.** Which activation does the source give for CCOC(=O)c1[nH]c2ccc(OCC)cc2c1CCCN1C(=O)c2ccccc2C1=O here?
**A.** Its activation is 156% (active).

**Q.** CCCN1C(=O)S/C(=C\c2ccc(N3CCOCC3)o2)C1=O was tested. Which activation did it give?
**A.** The activation was 1.26%.

**Q.** O=C(CN1C(=O)c2ccccc2C1=O)N1CCN=C1c1ccccc1 was tested. Which activation did it give?
**A.** Its activation is 70.2% (active).

**Q.** How did the activation turn out when CCOc1ccc(-c2nnc(NC(=O)CCCOc3cccc(C)c3)o2)cc1 was run?
**A.** Its activation is 7.1%.

**Q.** With COc1ccc(N2C(=O)c3cccc4c(N(C)CCO)ccc(c34)C2=O)cc1 as the molecule, how does the activation read?
**A.** Its activation is 4.11%.

**Q.** With Cc1ccc2c(c1)CCCN2CC(=O)N(C)c1c(N)n(Cc2ccccc2)c(=O)[nH]c1=O as the molecule, how does the activation read?
**A.** The activation was 1.27%.

**Q.** How did the activation turn out when COc1ccc2[nH]c3c(c2c1)CCNC3c1ccc([N+](=O)[O-])o1 (configuration not stated) was run?
**A.** The activation was 2.79%.

**Q.** For COc1ccc(CNc2oc(COc3ccccc3)nc2C#N)cc1, which activation is on record?
**A.** Its activation is 62.4% (active).

**Q.** O=C(NCc1csc2ccccc12)Nc1cc(Cl)cc(Cl)c1 was tested. Which activation did it give?
**A.** Its activation is 7.6%.

**Q.** How did the activation turn out when COc1ccc(/C=C2\CC/C(=C\c3ccc(OC)cc3OC)C2=O)c(OC)c1 was run?
**A.** Its activation is 50.4% (active).

**Q.** Which activation does the source give for CC(=O)c1cc2c(cc1N/C(=N/S(=O)(=O)c1ccc(Br)cc1)c1ccccc1)OCO2 here?
**A.** The activation was 5.61%.

**Q.** O=C(NCc1ccco1)C1CC(c2c(Cl)cccc2Cl)=NO1 (configuration not stated) was tested. Which activation did it give?
**A.** Its activation is 0.26%.

**Q.** Which activation does the source give for COc1ccc(/C=C2\SC(=S)N(CCCC(=O)Nc3ccccc3C(=O)O)C2=O)cc1OC here?
**A.** Its activation is 28.5% (active).

**Q.** With CCCCOc1ccc(C2OC34CCCCC3C(C#N)(C#N)C2(C#N)C(=N)O4)cc1 (configuration not stated) as the molecule, how does the activation read?
**A.** Its activation is 6.95%.

**Q.** How did the activation turn out when Cc1ccc(S(=O)(=O)N2CCOCC2)cc1NC(=O)CSc1nccn1C was run?
**A.** The activation was 11.4%.

**Q.** For COC(=O)CCCCCN1C(=O)/C(=C\c2ccncc2)SC1=S, which activation is on record?
**A.** The activation was 4.31%.

**Q.** How did the activation turn out when CCc1cc[n+](-c2nc([O-])sc2C=O)cc1 was run?
**A.** The activation was 14.1% (active).

**Q.** With CC(/C=N/Nc1ccc2nncn2n1)=C\c1ccccc1 as the molecule, how does the activation read?
**A.** The activation was 70.4% (active).

**Q.** How did the activation turn out when COc1ccc2nc(C)c3cc(C)oc3c2c1 was run?
**A.** Its activation is 71.2% (active).

**Q.** With COCCNC(=O)[C@H]1C[C@@H]1[C@H](NP(=O)(c1ccccc1)c1ccccc1)c1ccccc1 as the molecule, how does the activation read?
**A.** The activation was 3770% (active).

**Q.** CCN(CC)c1ccc(/C=C(\C#N)C(N)=S)cc1 was tested. Which activation did it give?
**A.** Its activation is 45.5% (active).

**Q.** Which activation does the source give for COc1ccc(-n2c(C)cc(/C=C3\SC(=S)N(Cc4ccco4)C3=O)c2C)cc1 here?
**A.** Its activation is 239% (active).

**Q.** CC(C)(Cc1cccc(CC(C)(C)C(=O)O)c1)C(=O)O was tested. Which activation did it give?
**A.** The activation was 12% (active).

**Q.** O=C(CSc1nc2cc(Cl)ccc2s1)c1cc2ccccc2o1 was tested. Which activation did it give?
**A.** Its activation is 107% (active).

**Q.** With Cc1ccccc1OCCC(=O)Nc1cc(S(=O)(=O)N2CCCCC2)ccc1N1CCN(C)CC1 as the molecule, how does the activation read?
**A.** Its activation is 16.9% (active).

**Q.** Which activation does the source give for O=C(N/N=C/c1sc2ccccc2c1O)c1ccccc1 here?
**A.** Its activation is 66.7% (active).

**Q.** With CCN(CC)c1ccc(C=C2SC(=S)NC2=O)cc1 as the molecule, how does the activation read?
**A.** The activation was 57.9% (active).

**Q.** How did the activation turn out when CC1=C/C(=C\C=C(C#N)C#N)N(C)c2ccccc21 was run?
**A.** The activation was 8.37%.

**Q.** With COc1cc([N+](=O)[O-])ccc1NC(=O)COC(=O)c1n[nH]c2ccccc12 as the molecule, how does the activation read?
**A.** Its activation is 6.72%.

**Q.** COc1cc(/C=C2/SC(=S)N(Cc3ccccc3)C2=O)cc(Cl)c1O was tested. Which activation did it give?
**A.** Its activation is 5470% (active).

**Q.** With COc1ccccc1/C=C/CN1CCC(CO)(Cc2ccccc2)CC1 as the molecule, how does the activation read?
**A.** The activation was 11.1%.

**Q.** With Oc1ccc2ccccc2c1C=NCc1cn2ccsc2n1 as the molecule, how does the activation read?
**A.** The activation was 3.76%.

**Q.** CC(C)C[C@@H](CN=[N+]=[N-])N1CCN(C)CCC1=O was tested. Which activation did it give?
**A.** The activation was -0.6%.

**Q.** Which activation does the source give for COC(=O)c1cc(NC(=O)c2ccccc2)c(=O)oc1/C=C/Nc1ccc(Oc2ccccc2)cc1 here?
**A.** The activation was 47.1% (active).

**Q.** CCN1CCN(Cc2c(O)ccc3c2O/C(=C\c2ccc(C)cc2)C3=O)CC1 was tested. Which activation did it give?
**A.** Its activation is 5.39%.

**Q.** Cc1ccc(-n2nnnc2-c2cnc3cc4c(cc3c2C)OCO4)cc1 was tested. Which activation did it give?
**A.** The activation was 4.93%.

**Q.** For CC1CC1c1ccc(/C=C(\C#N)C(=O)Nc2ccc(Cl)cc2Cl)o1 (configuration not stated), which activation is on record?
**A.** Its activation is 19.9% (active).

**Q.** For COc1cc2c(cc1NC(=O)COC(=O)/C=C/c1ccc([N+](=O)[O-])cc1)oc1ccccc12, which activation is on record?
**A.** Its activation is 4480% (active).

**Q.** How did the activation turn out when COc1ccc(C)cc1NC(=O)CC1COc2ccccc2O1 (configuration not stated) was run?
**A.** Its activation is 8.38%.

**Q.** O=C(CC1C(=O)N(c2ccc(Cl)cc2)C(=S)N1CCc1ccncc1)Nc1ccc(F)cc1 (configuration not stated) was tested. Which activation did it give?
**A.** Its activation is 3.64%.

**Q.** For C=CCNc1sc(C(=O)c2ccc(Br)s2)c(N)c1C#N, which activation is on record?
**A.** Its activation is 98% (active).

**Q.** With Cc1ccc(CNC(=O)CC(C)S(=O)(=O)c2ccc3c(c2)NC(=O)CS3)o1 (configuration not stated) as the molecule, how does the activation read?
**A.** The activation was 354% (active).
